The text below walks through data of ChEMBL document CHEMBL3108678, “Isolation and synthesis of pulmonarins A and B, acetylcholinesterase inhibitors from the colonial ascidian Synoicum pulmonaria” (J Nat Prod, 2014).

In data set [1] the test system is Corynebacterium glutamicum. Briefly: Antimicrobial activity against Corynebacterium glutamicum ATCC 13032 after 24 hrs. It is filed as functional. Conditions: ATCC 13032, 24 h. The essentials:
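Broth microdilution in Mueller Hinton broth at 37 °C. Compounds were dissolved in water and tested from 8 to 500 μg/mL against log-phase bacteria at a start of about 5 × 10⁵ cells per well. Growth was followed by optical density, with cecropin B (25 μM) as positive control. MIC was taken as the lowest concentration giving no change in optical density after 24 h at 37 °C.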

The next data set relates to MRC5. Briefly: Cytotoxicity against human MRC5 cells. It is filed as cell-based.
Another data set deals with HT-29. Put plainly: Cytotoxicity against human HT-29 cells. Type of data set: cell-based.
A further data set deals with Pseudomonas aeruginosa. Briefly: Antimicrobial activity against Pseudomonas aeruginosa ATCC 27853 at 8 to 500 ug/ml after 24 hrs. Type of data set: functional, organism-based. An outline of the steps: (§1)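 Broth microdilution in Mueller Hinton broth at 37 °C. Samples dissolved in H2O are mixed 1:1 with log-phase bacterial suspension, about 5 × 10⁵ cells per well, and tested at 8 to 500 μg/mL. Growth is followed by optical density. MIC is the lowest concentration giving no OD change after 24 h at 37 °C. Cecropin B (25 μM) serves as positive control.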

The target in data set [2] is T1, Acetylcholinesterase (Electrophorus electricus, UniProt O42275). Briefly: Noncompetitive inhibition of electric eel AChE using acetylthiocholine chloride as substrate after 5 mins by Dixon plot analysis.
T1 sequence (O42275 whole entry): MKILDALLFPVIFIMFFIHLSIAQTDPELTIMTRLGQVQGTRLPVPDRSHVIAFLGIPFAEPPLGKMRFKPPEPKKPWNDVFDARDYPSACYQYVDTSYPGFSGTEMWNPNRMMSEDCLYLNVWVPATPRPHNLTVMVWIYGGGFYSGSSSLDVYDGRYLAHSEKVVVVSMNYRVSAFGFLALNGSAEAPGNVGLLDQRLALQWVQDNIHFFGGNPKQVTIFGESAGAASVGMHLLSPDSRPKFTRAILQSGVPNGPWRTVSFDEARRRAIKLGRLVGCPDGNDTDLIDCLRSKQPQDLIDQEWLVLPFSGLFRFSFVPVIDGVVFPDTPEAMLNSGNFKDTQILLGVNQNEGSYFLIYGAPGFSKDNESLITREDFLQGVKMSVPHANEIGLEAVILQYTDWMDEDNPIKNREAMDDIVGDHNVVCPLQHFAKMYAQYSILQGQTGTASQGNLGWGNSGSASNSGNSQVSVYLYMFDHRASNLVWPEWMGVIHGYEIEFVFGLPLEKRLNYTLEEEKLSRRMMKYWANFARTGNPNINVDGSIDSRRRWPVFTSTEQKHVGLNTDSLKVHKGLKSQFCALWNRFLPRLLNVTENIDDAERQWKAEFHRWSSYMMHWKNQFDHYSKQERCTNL
The test system of another data set is Staphylococcus aureus. Briefly: Antimicrobial activity against Staphylococcus aureus ATCC 9144 at 8 to 500 ug/ml after 24 hrs. Type of data set: functional, organism-based. An outline of the steps: as §1
The target in data set [3] is T1, Acetylcholinesterase. Briefly: Inhibition of electric eel AChE using acetylthiocholine chloride as substrate after 5 mins by Ellman's method. On the technique in general: Ellman's reagent forms a yellow product with free thiols.
Data set [4] deals with Staphylococcus epidermidis. Put plainly: Antimicrobial activity against Staphylococcus epidermidis ATCC 35984 assessed as inhibition of biofilm formation. It is filed as functional, organism-based.
The next data set has as its system Escherichia coli. Put plainly: Antimicrobial activity against Escherichia coli ATCC 25922 at 8 to 500 ug/ml after 24 hrs. Type of data set: functional, organism-based. An outline of the steps:
as §1

A further data set has as its system A2058. Briefly: Cytotoxicity against human A2058 cells. Type of data set: cell-based.
A further data set deals with MCF7. Briefly: Cytotoxicity against human MCF7 cells. Type of data set: cell-based.

Activity calls are given as the source filed them. The calls are words filed in the database; no cut-off is given here.

`COc1c(Br)cc(C(=O)OCC[N+](C)(C)C)cc1Br.[Cl-]` showed an MIC in data set [1] of 500 µg/mL. In addition, the Activity result in the data set with MRC5, with HT-29, with A2058 and in the data set with MCF7 was “Non-toxic” in each case. For the same compound, the result in the data set with Pseudomonas aeruginosa, with Staphylococcus aureus and with Escherichia coli was inactive. Further, the affinity on Acetylcholinesterase [2] corresponds to a Ki of 90 µM. For the same compound, the IC50 on Acetylcholinesterase [3] came out at 105 µM. The inhibition result in data set [4] is “inactive”.

As for `COc1c(Br)cc(CC(=O)NCCCCC[N+](C)(C)C)cc1Br.[I-]`, the minimum inhibitory concentration (MIC) in [1] is 250 µg/mL. Besides, the Activity entry with MRC5, with HT-29, with A2058 and with MCF7 was “Non-toxic” in each case. Besides, the result in the data set on Pseudomonas aeruginosa, with Staphylococcus aureus and with Escherichia coli was inactive. This compound showed an inhibitory constant (Ki) at Acetylcholinesterase [2] of 20 µM. At Acetylcholinesterase [3], this compound had a 50% inhibitory concentration (IC50) of 36 µM. The inhibition result in data set [4] is “inactive”.

The MIC is the least concentration at which growth counts as inhibited. Broadly, the Ki is a dissociation constant, usually derived from enzyme kinetics or from competition with a known ligand. Read a low Ki as tighter binding. By IC50 is commonly meant the midpoint of a concentration-inhibition curve. A low value points to inhibition by little substance.
